Experimental data as given in publication PMC4519694 (Nature neuroscience, 2015).
Peptide text beside a SMILES is read from it.

Assays:
cAMP in striatal slices = experiment: cAMP level in striatal slices; format: cell-based, mouse
mice = experiment: Forced swim test; format: in vivo, mouse; conditions: infusion into NAc, two-trial FST, n = 5-7 (Supplementary Fig. 12c)
How it was run: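 Bilateral stereotaxic infusion into NAc under isoflurane (AP +1.50 mm from bregma, ML ±1.4 mm, DV −3.90 mm), 1 µl per hemisphere of peptide (115 µM) or PKA inhibitor (45 µM). Testing followed 90 min after peptide or 45 min after inhibitor. Mice aged 10–12 weeks swam in a glass cylinder of 25°C water for 10 min, then 8 min 24 h later. Two researchers, blind to treatment, scored immobility at 2–6 min.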

NMDA receptor = NMDA receptor current, whole-cell recording in striatal neurons; format: cell-based, mouse; conditions: D-APV 50 µM; NMDA 100 µM; -70 mV
PDE4B1 (PKA site) = experiment: PKA-mediated PDE4 phosphorylation in PC12 cells; format: cell-based; conditions: FSK 10 µM, n = 8 reactions, WT vs S145A at 3 min *P = 0.0241, at 15 min ***P < 0.0001
PDE4 (PKA site) = experiment: PDE4 phosphorylation at the PKA site in striatal slices; format: cell-based, mouse
How it was run: (§1)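 Acute mouse striatal slices, drug-treated, analysed by quantitative immunoblot. Phospho-specific signals normalized to the matching total-protein blot; loading normalized to β-actin, GAPDH and/or Coomassie. The PDE4 PKA-site antibody was an affinity-purified polyclonal, phosphorylation state-specific. Mean ± s.e.m.; t-test or ANOVA with Bonferroni post hoc.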

DARPP-32 (Thr34) = experiment: Phospho-Thr34 DARPP-32 in striatal slices; format: cell-based, mouse; conditions: 50 µM roscovitine, n = 3-6
How it was run: (§2)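 Acute mouse striatal slices were exposed to test compound and analysed by quantitative immunoblotting. Phospho-specific signals were normalized to the corresponding total-protein blots, and loading to β-actin, GAPDH and/or coomassie staining. Values are mean ± s.e.m.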

CREB (Ser133) = experiment: Phospho-Ser133 CREB in striatal slices; format: cell-based, mouse; conditions: 50 µM roscovitine, n = 3-6
How it was run: as §1

[1] = test system: AMPA receptor subunit GluR1 (Ser845); experiment: Phospho-Ser845 GluR1 in striatal slices; format: cell-based, mouse; conditions: 50 µM roscovitine, n = 3-6
How it was run: as §2

PDE = PDE activity in striatal lysates; format: biochemical, mouse; conditions: n = 4 slices
synapsin (Ser9) = experiment: Phospho-Ser9 synapsin in striatal slices; format: cell-based, mouse; conditions: 50 µM roscovitine, n = 3-6
How it was run: as §1

animals = conditions: ref [35]–[37]; cited from earlier work
PDE4 = conditions: ref [35]–[37]; cited from earlier work
humans = conditions: ref [35]–[37]; cited from earlier work
[2] = biological target: PDE4B1 phosphorylation by Cdk5 (Homo sapiens, UniProt Q00535); experiment: In vitro Cdk5-dependent phosphorylation of PDE4; format: biochemical, rat
Chain of PDE4B1 phosphorylation by Cdk5 (Q00535 whole entry): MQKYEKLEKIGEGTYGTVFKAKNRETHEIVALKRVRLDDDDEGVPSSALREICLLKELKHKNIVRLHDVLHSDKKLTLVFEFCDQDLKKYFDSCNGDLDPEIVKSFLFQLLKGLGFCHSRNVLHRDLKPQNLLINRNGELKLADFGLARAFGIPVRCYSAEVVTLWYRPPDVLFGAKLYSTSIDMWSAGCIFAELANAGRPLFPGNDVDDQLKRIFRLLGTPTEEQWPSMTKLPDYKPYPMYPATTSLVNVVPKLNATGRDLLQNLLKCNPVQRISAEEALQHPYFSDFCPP
Chain of PDE4B1 phosphorylation by Cdk5 (Q15078 99-307 partner limits assumed): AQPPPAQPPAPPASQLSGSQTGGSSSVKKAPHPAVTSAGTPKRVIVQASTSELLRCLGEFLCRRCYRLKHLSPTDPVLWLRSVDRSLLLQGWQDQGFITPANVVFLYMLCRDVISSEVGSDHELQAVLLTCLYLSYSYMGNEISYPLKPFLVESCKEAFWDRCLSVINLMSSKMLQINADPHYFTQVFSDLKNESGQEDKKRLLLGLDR

With `Oc1cc2c(c(Cl)c1O)CCNCC2c1ccccc1` (centres unmarked) [SKF81297] the cAMP level (cAMP in striatal slices; SKF81297 (1 µM, 10 min unless stated otherwise), n = 4 slices, **P = 0.0030) was “increase cAMP to similar levels”.
In the case of “RRRRRRR- ESFLYRSDSDYDLSPKAM [poly-arginine tagged PDE4 peptide]”, the FST performance (mice) is reported as “analogical effect on FST performance”.
For `N[C@H](CCCP(=O)(O)O)C(=O)O` [D-APV], the NMDA-evoked current (NMDA receptor) was “blocked”.
With `C=C[C@@]1(C)CC(=O)[C@]2(O)[C@@]3(C)[C@@H](O)CCC(C)(C)[C@@H]3[C@H](O)[C@H](OC(C)=O)[C@@]2(C)O1` [forskolin] the “PKA-mediated PDE4 phosphorylation after forskolin, S145A PDE4B1 versus WT” value (PDE4B1 (PKA site)) was “reduced PKA-mediated PDE4 phosphorylation” and the “PDE4 phosphorylation by PKA” value (PDE4 (PKA site); striatal slices (Supplementary Fig. 1e)) was “increased PDE4 phosphorylation by PKA”.
For `CC[C@H](CO)Nc1nc(NCc2ccccc2)c2ncn(C(C)C)c2n1` [roscovitine], the “phosphorylation of DARPP-32 (Thr34)” value (DARPP-32 (Thr34)) was “increased phosphorylation”, the “PKA-dependent phosphorylation of CREB (Ser133)” value (CREB (Ser133)) was “induced PKA-dependent phosphorylation” and the cAMP level (cAMP in striatal slices; Ros, n = 3 slices, *P = 0.0216) was “increase cAMP to similar levels”. For the same molecule, the “phosphorylation of GluR1 (Ser845)” value [1] was “increased phosphorylation”, the PDE activity (PDE; roscovitine 10 µM, *P = 0.011) was “attenuates PDE activity” and the PDE activity (PDE; roscovitine 50 µM, **P = 0.0037) was “attenuates PDE activity”. The “PKA-dependent phosphorylation of synapsin (Ser9)” value (synapsin (Ser9)) was “induced PKA-dependent phosphorylation”.
In the case of `CCNC(=O)[C@H]1O[C@@H](n2cnc3c(N)nc(NCCc4ccc(CCC(=O)O)cc4)nc32)[C@H](O)[C@@H]1O` [CGS21680], the “PKA-mediated PDE4 phosphorylation in response to CGS21680” value (PDE4 (PKA site); 5 µM, 2 min, Cdk5 cKO striatum, n = 4 slices from 2 mice, WT CGS vs cKO CGS *P = 0.0354) is reported as “Loss of PKA-mediated PDE4 phosphorylation”.
In the case of `COc1ccc(C2CNC(=O)C2)cc1OC1CCCC1` (centres unmarked) [rolipram, 4-[3-(cyclopenotoxyl)-4-methoxyphenyl]-2-pyrrolidone], the “behavioral responses to stressors” value (animals) is listed as “affect behavioral responses to stressors in animals”, the cAMP (PDE4) is listed as “elevate cAMP” and the antidepressant activity (humans) is listed as “have antidepressant activity in humans”.
Molecule `CC[C@H](C)[C@H](NC(=O)[C@H](CCCCN)NC(=O)[C@@H](NC(=O)[C@H](CCC(N)=O)NC(=O)[C@@H](N)CCCNC(=N)N)[C@@H](C)CC)C(=O)N[C@@H](Cc1c[nH]c2ccccc12)C(=O)N[C@@H](Cc1ccccc1)C(=O)N[C@@H](CCC(N)=O)C(=O)N[C@@H](CC(N)=O)C(=O)N[C@@H](CCCNC(=N)N)C(=O)N[C@@H](CCCNC(=N)N)C(=O)N[C@@H](CCSC)C(=O)N[C@@H](CCCCN)C(=O)N[C@@H](Cc1c[nH]c2ccccc12)C(=O)N[C@@H](CCCCN)C(=O)N[C@@H](CCCCN)C(=O)N[C@@H](CCC(=O)O)C(=O)N[C@@H](CO)C(=O)N[C@@H](Cc1ccccc1)C(=O)N[C@@H](CC(C)C)C(=O)N[C@@H](Cc1ccc(O)cc1)C(=O)N[C@@H](CCCNC(=N)N)C(=O)N[C@@H](CO)C(=O)N[C@@H](CC(=O)O)C(=O)N[C@@H](CO)C(=O)N[C@@H](CC(=O)O)C(=O)N[C@@H](Cc1ccc(O)cc1)C(=O)N[C@@H](CC(=O)O)C(=O)N[C@@H](CC(C)C)C(=O)N[C@@H](CO)C(=O)N1CCC[C@H]1C(=O)N[C@@H](CCCCN)C(=O)N[C@@H](C)C(=O)N[C@@H](CCSC)C(=O)O` [PDE4-siP] (H-RQIKIWFQNRRMKWKKESFLYRSDSDYDLSPKAM-OH) has an IC50 [2] of 13 µM.
